Results published in ChEMBL document CHEMBL4138245, “Design and synthesis of novel quinacrine-[1,3]-thiazinan-4-one hybrids for their anti-breast cancer activity” (Eur J Med Chem, 2018).
The source made the active and inactive calls. The rule behind the calls is not given here.

Columns and labels:
MDA-MB-468 [1] = assay: Antiproliferative activity against human MDA-MB-468 cells after 48 hrs by SRB assay; format: functional, cell-based; settings: MDA-MB-468, 48 h
Summary of the method: (§1)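 SRB assay: 5,000-10,000 cells/well plated, 24 h at 37 °C/5% CO2 before drug; seven concentrations from 100 μM down (two- to ten-fold serial dilutions, DMSO ≤0.1% final) for 48 h; TCA fixation (10% final, 60 min, 4 °C), 0.4% SRB in 1% acetic acid, solubilized in 10 mM Tris base, absorbance 515-564 nm; growth = (Ti−Tz)/(C−Tz)×100; IC50 from sigmoidal variable-slope fit; triplicates, ≥2 independent experiments.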

MCF7 [2] = assay: Antiproliferative activity against human MCF7 cells after 48 hrs by SRB assay; format: functional, cell-based; settings: MCF7, 48 h; summary of the method: as §1
MCF7 [3] = assay: Antiproliferative activity against human MCF7 cells assessed as compound concentration required to show complete inhibition of cell viability up to 96 hrs by SRB assay; format: functional
BT-20 = assay: Antiproliferative activity against human BT20 cells assessed as compound concentration required to show complete inhibition of cell viability up to 96 hrs by SRB assay; format: functional
MDA-MB-468 [4] = assay: Antiproliferative activity against human MDA-MB-468 cells assessed as compound concentration required to show complete inhibition of cell viability up to 96 hrs by SRB assay; format: functional
LNCaP = assay: Antiproliferative activity against human LNCAP cells assessed as compound concentration required to show complete inhibition of cell viability up to 96 hrs by SRB assay; format: functional
NCI-H1975 = assay: Antiproliferative activity against human NCI-H1975 cells assessed as compound concentration required to show complete inhibition of cell viability up to 96 hrs by SRB assay; format: functional
MCF-10A = assay: Antiproliferative activity against human MCF10A cells at 1 to 2 uM up to 96 hrs by SRB assay; format: cell-based
MDA-MB-231 = assay: Cell cycle arrest in human MDA-MB-231 cells assessed as accumulation at S phase at 2 uM after 48 hrs by propidium iodide staining based flow cytometry; format: functional
Summary of the method: (§2)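 MCF7, MDA-MB231 and non-cancer 184B5 breast cells exposed to 2 μM for 48 h, then cell-cycle analysis by flow cytometry; duplicates, repeated three times.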

184B5 [5] = assay: Cell cycle arrest in human 184B5 cells at 2 uM after 48 hrs by propidium iodide staining based flow cytometry; settings: 184b5, 48 h; summary of the method: as §2
MCF7 [6] = assay: Cell cycle arrest in human MCF7 cells assessed as DNA content at 2 uM after 24 hrs by BrdU incorporation assay (reference value: 32.9%); format: functional
184B5 [7] = assay: Inhibition of DNA replication in human 184B5 cells assessed as EdU incorporation at 2 uM pretreated for 48 hrs followed by EdU addition at final 45 mins of 48 hrs incubation time (reference value: 55%); format: cell-based; set-up: scale not given: the % may be the effect or the level left; settings: 184b5, 48 h
MCF7 [8] = assay: Upregulation of Cyclin-E protein expression in human MCF7 cells at 2 uM after 12 to 24 hrs by Western blot method; format: functional, cell-based
MCF7 [9] = assay: Downregulation of Cyclin-B protein expression in human MCF7 cells at 2 uM after 24 to 72 hrs by Western blot method; format: functional, cell-based
MCF7 [10] = assay: Downregulation of Cyclin-A protein expression in human MCF7 cells at 2 uM after 24 to 72 hrs by Western blot method; format: functional, cell-based
MCF7 [11] = assay: Induction of DNA damage in human MCF7 cells assessed as increase in gammaH2Ax level at 2 uM after 24 to 48 hrs by Western blot method; format: functional, cell-based
[12] = target: T1, Serine/threonine-protein kinase Chk1 (Homo sapiens) (UniProt O14757); assay: Induction of CHK1 phosphorylation at S298 residue in human MCF7 cells at 2 uM after 12 to 48 hrs by Western blot method; format: cell-based
T1 sequence (whole entry): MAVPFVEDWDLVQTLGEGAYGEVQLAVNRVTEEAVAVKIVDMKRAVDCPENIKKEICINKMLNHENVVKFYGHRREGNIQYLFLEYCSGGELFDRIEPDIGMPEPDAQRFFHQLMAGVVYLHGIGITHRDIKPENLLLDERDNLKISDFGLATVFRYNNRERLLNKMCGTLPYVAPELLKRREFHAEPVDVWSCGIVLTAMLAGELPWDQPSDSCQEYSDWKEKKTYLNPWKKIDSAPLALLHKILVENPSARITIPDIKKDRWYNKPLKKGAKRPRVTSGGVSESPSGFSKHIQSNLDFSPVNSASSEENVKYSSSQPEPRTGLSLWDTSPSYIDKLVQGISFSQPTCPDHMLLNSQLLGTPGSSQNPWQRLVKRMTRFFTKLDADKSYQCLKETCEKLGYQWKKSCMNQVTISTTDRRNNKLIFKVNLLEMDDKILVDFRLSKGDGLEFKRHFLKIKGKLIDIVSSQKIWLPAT

[13] = Selectivity index, ratio of compound concentration for cell killing activity in human MCF10A cells to compound concentration for cell killing activity in human BT20 cells; format: toxicity, cell-based; settings: MCF10A cells versus BT20 cells, read-out: Selectivity Index
[14] = Selectivity index, ratio of compound concentration for cell killing activity in human MCF10A cells to compound concentration for cell killing activity in human BT474 cells; format: toxicity, cell-based; settings: MCF10A cells versus BT474 cells, read-out: Selectivity Index
[15] = Selectivity index, ratio of compound concentration for cell killing activity in human MCF10A cells to compound concentration for cell killing activity in human SK-BR-3 cells; format: toxicity, cell-based; settings: MCF10A cells versus SK-BR-3 cells, read-out: Selectivity Index
[16] = Selectivity index, ratio of compound concentration for cell killing activity in human MCF10A cells to compound concentration for cell killing activity in human CAMA1 cells; format: toxicity, cell-based; settings: MCF10A cells versus CAMA1 cells, read-out: Selectivity Index
[17] = Selectivity index, ratio of compound concentration for cell killing activity in human MCF10A cells to compound concentration for cell killing activity in human MDA-MB-231 cells; format: toxicity, cell-based; settings: MCF10A cells versus MDA-MB-231 cells, read-out: Selectivity Index
[18] = Selectivity index, ratio of compound concentration for cell killing activity in human MCF10A cells to compound concentration for cell killing activity in human PC3 cells; format: toxicity, cell-based; settings: MCF10A cells versus PC3 cells, read-out: Selectivity Index
[19] = Selectivity index, ratio of compound concentration for cell killing activity in human MCF10A cells to compound concentration for cell killing activity in human A549 cells; format: toxicity, cell-based; settings: MCF10A cells versus A549 cells, read-out: Selectivity Index
[20] = Selectivity index, ratio of compound concentration for cell killing activity in human 184B5 cells to compound concentration for cell killing activity in human MDA-MB-453 cells; format: toxicity, cell-based; settings: 184B5 cells versus MDA-MB-453 cells, read-out: Selectivity Index
[21] = Selectivity index, ratio of compound concentration for cell killing activity in human 184B5 cells to compound concentration for cell killing activity in human A549 cells; format: toxicity, cell-based; settings: 184B5 cells versus A549 cells, read-out: Selectivity Index
[22] = Selectivity index, ratio of compound concentration for cell killing activity in human 184B5 cells to compound concentration for cell killing activity in human NCI-H1975 cells; format: toxicity, cell-based; settings: 184B5 cells versus NCI-H1975 cells, read-out: Selectivity Index

In the case of `COc1ccc2nc3cc(Cl)ccc3c(NCCCN3C(=O)CCSC3c3cccs3)c2c1` (configuration not stated), the IC50 (MDA-MB-468 [1]) is reported as 1730 nM, the IC50 (MCF7 [2]) is reported as 690 nM and the Activity (MCF7 [3]) is reported as 1 µM. It also gave an Activity (BT-20) of 1 µM, an Activity (MDA-MB-468 [4]) of 2 µM and an Activity (LNCaP) of 2 µM. The Activity (NCI-H1975) was 2 µM, the Activity (MCF-10A) was “Non-Toxic” and the Activity (MDA-MB-231) was “Active”. For the same compound, the Activity (184B5 [5]) was “Non-Toxic”, the Activity (MCF7 [6]) was 0.7% and the Activity (184B5 [7]) was 52%. For the same compound, the Activity (MCF7 [8]) was “Active”, the Activity (MCF7 [9]) was “Active” and the Activity (MCF7 [10]) was “Active”. For the same compound, the Activity (MCF7 [11]) was “inactive”, the Activity [12] was “inactive” and the selectivity ratio [13] was 3 to 6. It also gave a selectivity ratio [14] of 3 to 6, a selectivity ratio [15] of 3 to 6 and a selectivity ratio [16] of 3 to 6. It also gave a selectivity ratio [17] of 3 to 6, a selectivity ratio [18] of 3 to 6 and a selectivity ratio [19] of 3 to 6. The selectivity ratio [20] was 3 to 6, the selectivity ratio [21] was 3 to 6 and the selectivity ratio [22] was 3 to 6.
